Screening results as filed in PubChem BioAssay.
This is a sample that favours compounds with a hit; in the whole collection about 12% have one here.
MT stabilize HCS – stabilizes microtubules in HeLa cells. HeLa tubulin immunostaining HCS, 24 h; share of cells brighter than vehicle mean+2SD. % tubulin-high responders, % at 10 µM. hit rate 0.83% among 200,000;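 active = plate Z-score above 3 for both tubulin-high and condensed-nucleus cell shares, with cell loss under 80%, at 10 µM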;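 note: anti alpha tubulin signal scored within the nucleus-defined area of each cell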
b-catenin transl – modulators of beta-catenin nuclear translocation; HeLa beta-catenin nuclear translocation, immunofluorescence imaging; nuclear translocation activity, % at 5 µM; hit rate 0.3% among 190,000;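 active = nuclear translocation activity above 50% at 5 µM, with a well cell count of 50 or more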;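 note: per-cell ratio of nuclear to cytoplasmic median beta-catenin stain intensity; plate controls were DMSO negative control for no effect and GSK-3 inhibitor IX positive control for full effect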
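Test system: HeLa cells, endogenous beta-catenin; Compound: single 5 µM dose plus 0.02–20 µM confirmation series; Times: compound exposure 24 h at 37°C; Signal: fluorescence imaging of beta-catenin antibody stain plus DAPI; Read-out: % activation, nuclear-to-cytoplasmic median beta-catenin signal ratio per cell.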
Dynein cargo inh – blocks dynein driven cargo transport along microtubules | AID 1381 | z-score, hits read low | 3617.4 mouse cells, GR-EGFP nuclear translocation imaging; test concentration mostly 20 µM; stimulated with dexamethasone, 1 µM; active compounds read low | hit rate 0.47% among 220,000;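 active = plate z-score of nuclear minus cytoplasmic receptor signal below a set negative limit, without overly bright fluorescence or cell loss, cut at about -3.5 in these data, passing the limit was not always enough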;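 note: z-score of nuclear minus cytoplasmic ring GR-EGFP intensity difference per well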
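Medium: Induction medium lacking tetracycline, stripped serum | Probe or stimulus: 1.0 µM final dexamethasone stimulus | Schedule: 48 h induction, then 1 h compound, then 30 min agonist, 37 °C | Signal: Automated 10x imaging of fixed Hoechst-stained cells | Evaluation: Per-cell GR-EGFP intensity, nucleus versus surrounding cytoplasmic ring, well-averaged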
Lmaj promast – inhibitors of Leishmania major promastigote growth; hit rate 9% among 200,000; Leishmania major promastigotes, resazurin fluorescence viability; inhibition, % at 10 µM; AID 1063; in the data active = inhibition above about 50%;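 note: promastigotes grown with compound for 44 hours at 28 °C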
CHOP inhibitor – CHOP inhibition in unfolded protein response; CHO-K1 CHOP-promoter luciferase, tunicamycin-induced, 15-18 h; inhibition, % at 10 µM; hit rate 3.8% among 220,000;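 active = compounds that reduced the stress-induced luciferase reporter signal by more than about 70% of percent inhibition, limit read from the data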;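 note: 0% = tunicamycin plus vehicle and 100% = wells without tunicamycin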
Autophagy HCS – autophagy modulation, high-content screen | calls only at 10 µM (by protocol) | MEF GFP-LC3 puncta imaging; test concentration mostly 10 µM | hit rate 0.98% among 190,000;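 active = percentage of spot-positive cells more than 3 SD above its plate mean, without a fluorescence outlier flag or 80% toxicity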;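 note: spot-positive cell cutoff set from DMSO-treated cells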
* = called active by the depositor; i = inactive; / = no result given; + = active, no number.

SMILES	MT stabilize HCS	b-catenin transl	Dynein cargo inh	Lmaj promast	CHOP inhibitor	Autophagy HCS
Cc1nn(C(=O)c2cccc([N+](=O)[O-])c2)c(C)c1Sc1ccccc1	2	1	-1.2	-1	52	i
O=C(Nc1ccccc1)C12CC3CC(C1)CC(n1cnc([N+](=O)[O-])n1)(C3)C2	3	0	-0.11	72*	-11	i
CCNc1ccc(Br)cc(C(=O)/C=C/c2ccc3c(c2)OCO3)c1=O	8	2	-0.96	33	-13	i
COc1cccc(CN(Cc2ccco2)C(c2ccc(F)cc2)c2nnnn2C(C)(C)C)c1 (stereo not given)	7	0	-1.7	58*	48	i
CC1CN(C2CCN(S(=O)(=O)c3ccc(F)cc3)CC2)CC(C)O1 (stereo not given)	2	1	-0.74	91*	-16	i
COc1ccc(C(=O)NCC(=O)OCC(=O)N2CCc3ccccc32)cc1	4	1	-0.61	-2	-4	i
CC(C)(C)NC(=O)CCN(/N=C/c1ccc([N+](=O)[O-])o1)C1=NS(=O)(=O)c2ccccc21	4	-1	-0.81	99*	-2	i
Cc1nccn1CC(=O)N/N=C/c1cccs1	/	-1	0.47	/	17	/
Cn1c(/C(C#N)=C/c2ccncc2)nc2ccccc21	2	-1	0.96	28	-37	i
Cc1csc(NC(=O)CSc2nnc(NC(=O)COc3ccc(Cl)cc3)s2)n1	2	-1	-0.52	46	93*	i
COC(=O)c1cc2sccc2n1Cc1nc(-c2cccc(Cl)c2)oc1C	3	/	-0.65	64*	26	i
CN(C)S(=O)(=O)c1ccc(NC(=O)C2CCCN(C(=O)c3ccc(Cl)cc3)C2)cc1 (stereo not given)	2	-3	0.17	4	-4	i
Cc1cccc(-n2cnc(C(=O)N/N=C\c3ccc(Br)cc3)c2)n1	4	-5	-0.71	99*	64	i
N#CC1=C(N)C(C#N)(C#N)[C@H](c2ccoc2)[C@H]2CN(Cc3ccccc3)CC=C12	3	5	-8	56*	/	+
CC(C)CCc1noc(CN(C)CC2CCN(Cc3ccccc3)CC2)n1	3	0	-0.27	83*	-10	i
COc1ccc(-c2[nH]c(-c3ccc(C)cc3)nc2SCC(=O)Nc2nccs2)cc1	4	0	-0.08	23	23	i
CCOC(=O)c1cc2c(ccn2-c2ccc(F)cc2)n1CC(=O)N(CC)CC	2	1	0.091	7	2	i
COc1ccc(-c2nn(-c3ccccc3)cc2/C=N/NC(=S)NC(C)C)cc1OC	2	1	1.9	61*	10	i
Cn1ccnc1C1CCCCN1Cc1nc(Cc2cccc(C(F)(F)F)c2)no1 (stereo not given)	3	-2	-0.0078	66*	-4	i
Cc1ccc(C(=O)C(OC(=O)CN2C(=O)c3ccccc3C2=O)c2ccccc2)cc1C (stereo not given)	2	-2	-0.86	-2	54	i
COc1ccc(OC)c(C2=NOC(C(=O)Nc3cc(C)on3)C2)c1 (stereo not given)	/	0	-1.5	/	4	/
O=C(CCN1C(=O)C2C3C=CC(C3)C2C1=O)N1CCN(c2cccc(Cl)c2)CC1 (stereo not given)	2	1	-0.99	56*	6	i
COc1ccc(OC)c(-c2cc(C3CCN(c4cc(Cl)nc(N)n4)CC3)[nH]n2)c1	3	/	-0.51	100*	73*	i
CC(C)CCNC(=O)CNC(=S)N(Cc1ccccc1)Cc1cccnc1	2	-3	-0.043	32	10	i
Cn1c(SCC(=O)N/N=C/c2ccc([N+](=O)[O-])s2)nnc1-c1ccc(Cl)cc1	3	-3	-1.3	100*	-13	i
CCOc1ccc(/C=C2\SC(=S)N(C(C(=O)O)c3ccccc3)C2=O)cc1OC (stereo not given)	/	-1	-0.45	/	20	/
CCOC(=O)c1c(C)nc2sc(C(=O)Nc3ccccc3)c(N)c2c1-c1ccc(OC)cc1	31	32	i	97*	2	i
Cc1ccccc1S(=O)(=O)Nc1nc2ccccc2nc1N1CCc2ccccc2C1	7	-2	0.14	-1	6	i
CCOC(=O)C1CCN(C(=O)CN(c2ccc3c(c2)OCCO3)S(C)(=O)=O)CC1	1	/	0.34	-9	19	i
S=C(NCC1CCCO1)NC12CC3CC(CC(C3)C1)C2 (stereo not given)	2	-1	0.53	62*	-13	i
